ChEMBL document CHEMBL1275249, “Meropenem dosing in critically ill patients with sepsis receiving high-volume continuous venovenous hemofiltration” (Antimicrob Agents Chemother, 2010)
Values after ≈ are worked out from the molar mass of the structure shown.

How the values were obtained:
Homo sapiens [1] = organism: Homo sapiens; assay: Plasma protein binding in patient with acute kidney injury; format: ADME, organism-based
[2] = tested on: Burkholderia pseudomallei; assay: Antimicrobial activity against Burkholderia pseudomallei; format: functional
[3] = Renal clearance in critically ill patient with sepsis at […], iv administered every 8 hrs by HPLC method; format: ADME, organism-based, Kidney; set-up: route intravenous; conditions: human, in vivo, read-out: CL_renal (converted)
Outline: (§1)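 Meropenem 1,000 mg as reconstituted IV bolus via central venous catheter every 8 h in septic ICU patients on CVVHF. Plasma sampled predose and at 15–480 min, plus 0–8 h urine. Levels measured by validated C18 HPLC-UV at 298 nm with ertapenem internal standard. Noncompartmental analysis used linear trapezoidal AUC0-8 and AUMC, and λz from 2–8 h log-linear regression.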

[4] = Cmax in critically ill patient with sepsis at […], iv administered every 8 hrs by HPLC method; format: ADME, organism-based; set-up: route intravenous; conditions: human, in vivo; outline: as §1
Homo sapiens [5] = assay: Hemofiltration clearance in critically ill patient with sepsis receiving high-volume continuous venovenous hemofiltration at […], iv administered every 8 hrs by HPLC method; format: ADME, organism-based; set-up: route intravenous; conditions: in vivo
Outline: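 Same 1,000 mg q8h IV bolus regimen on CVVHF. Filter was changed if it was over 3 h old at the start of sampling. Pre- and postfilter blood and ultrafiltrate were collected at matched times over 0–480 min, and all ultrafiltrate was collected for the interval. Concentrations were measured by HPLC-UV. CVVHF clearance = ultrafiltrate amount/AUC0-8; […].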

[6] = fT>MIC in patient with acute kidney injury infected with Burkholderia pseudomallei; format: functional
Outline: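 Ten critically ill septic patients with AKI on high-volume CVVHF received meropenem 1,000 mg every 8 h as a central-venous bolus. Plasma was assayed by HPLC-UV at 298 nm with an ertapenem internal standard. Concentration-time data were compared with an MIC of 4 mg/liter.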

Homo sapiens [7] = assay: Clearance not mediated by CVVHF in critically ill patient with sepsis at […], iv administered every 8 hrs by HPLC method; format: ADME, organism-based; set-up: route intravenous; conditions: in vivo
Homo sapiens [8] = assay: Ultrafiltration flow rate in critically ill patient with sepsis receiving high-volume continuous venovenous hemofiltration at […], iv administered every 8 hrs by HPLC method; format: ADME, organism-based; set-up: route intravenous; conditions: in vivo

C[C@@H](O)[C@H]1C(=O)N2C(C(=O)O)=C(S[C@@H]3CN[C@H](C(=O)N(C)C)C3)[C@H](C)[C@H]12 [MEROPENEM]
Activity (Homo sapiens [1]): 2% | MIC90 [2]: 4 µg/mL (≈ 10.4 µM) | CL renal at 8 h [3]: 0.0833 mL/min | Cmax [4]: 56.6 µg/mL | CL (Homo sapiens [5]): 3.5 L/h | fT>MIC [6]: 40% | CL (Homo sapiens [7]): 2.4 L/h | Activity (Homo sapiens [8]): 4.4 L/h
